Measurements taken from ChEMBL document CHEMBL4229565 (J Med Chem, 2018).
Active and inactive are the calls of the source. No cut-off for these calls is given here.

Tests used:
[1] = system: Trypanosoma brucei brucei; experiment: Antitrypanosomal activity against Trypanosoma brucei brucei s427 trypomastigotes infected in NMRI mouse at 0.3 to 3 mg/kg, po administered twice daily for 4 days starting from day 3 post infection; type: functional, organism-based
In short: (§1)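 Stage 1 HAT model: female NMRI mice infected with T. brucei s427. Compound given orally twice a day for 4 days, starting day 3 postinfection. Outcome scored as cure versus relapse.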

[2] = Inhibition of Trypanosoma brucei NMT using [3H]-myristoyl-coA/biotinylated CAP5.5 as substrate after 50 mins by scintillation proximity assay
In short: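 TbNMT scintillation proximity assay at 22–23 °C, with test compound dilutions added in DMSO. Reaction: 30 mM Tris pH 7.4, 0.5 mM EDTA, 0.5 mM EGTA, 1.25 mM DTT, 0.1% Triton X-100, 0.125 μM [3H]myristoyl-coA, 0.5 μM biotinylated CAP5.5 peptide, 5 nM enzyme. Enzyme added first, then substrate mix to start; stopped after 50 min with phosphoric acid pH 4.0/MgCl2/SPA beads; scintillation counting.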

[3] = system: Trypanosoma brucei brucei; experiment: Antitrypanosomal activity against Trypanosoma brucei brucei s427 trypomastigotes infected in NMRI mouse at 10 mg/kg, po administered twice daily for 4 days starting from day 3 post infection; type: functional, organism-based; in short: as §1
[4] = system: Trypanosoma brucei brucei; experiment: Antitrypanosomal activity against bloodstream form of Trypanosoma brucei brucei s427 after 69 hrs by resazurin-based […] analysis; type: functional, organism-based; details: s427, 69 h
In short: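 Bloodstream T. b. brucei s427 was grown in modified HMI9 (56 μM 1-thioglycerol in place of 2-mercaptoethanol) and counted by hemocytometer. Cells (10^4/ml) were added to compound in DMSO and incubated 69 h at 37 °C, 5% CO2. Resazurin (50 μM final) was then added for 4 h more. Fluorescence read at ex 528/em 590 nm.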

[5] = system: Trypanosoma brucei brucei; experiment: Antitrypanosomal activity against Trypanosoma brucei brucei GVR35 trypomastigotes infected in NMRI mouse assessed as reduction in parasitaemia level at 50 to 200 mg/kg, po administered twice daily for 5 days starting from day 21 post infection; type: functional, organism-based
[6] = Fraction unbound in CD1 mouse plasma at 10 ug/ml after 5 hrs by UPLC-MS/MS analysis
[7] = Tmax in NMRI mouse at 50 mg/kg, po administered via gavage by UPLC/MS/MS analysis; type: ADME, organism-based; details: in vivo
[8] = system: Trypanosoma brucei brucei; experiment: Antitrypanosomal activity against Trypanosoma brucei brucei GVR35 trypomastigotes infected in CF1 mdr1a deficient mouse assessed as reduction in parasitaemia level at 50 mg/kg, po administered twice daily for 5 days starting from day 21 post infection; type: functional, organism-based
In short: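 Stage 2 HAT model using CF-1 mdr1a-deficient mice infected with T. b. brucei GVR35. Compound given orally twice daily for 5 days from day 21 postinfection. Comparator arms: Berenil or melarsoprol given intraperitoneally once daily.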

[9] = AUC (0 to 8 hrs) in NMRI mouse at 50 mg/kg, po administered via gavage by UPLC/MS/MS analysis; type: ADME, organism-based; parameters: dose 50 mg/kg, time < 8 hr, route oral; details: in vivo
[10] = target: Voltage-gated inwardly rectifying potassium channel KCNH2 (Homo sapiens, UniProt Q12809); experiment: Inhibition of human ERG by patch clamp assay
Sequence of Voltage-gated inwardly rectifying potassium channel KCNH2 (Q12809 whole entry): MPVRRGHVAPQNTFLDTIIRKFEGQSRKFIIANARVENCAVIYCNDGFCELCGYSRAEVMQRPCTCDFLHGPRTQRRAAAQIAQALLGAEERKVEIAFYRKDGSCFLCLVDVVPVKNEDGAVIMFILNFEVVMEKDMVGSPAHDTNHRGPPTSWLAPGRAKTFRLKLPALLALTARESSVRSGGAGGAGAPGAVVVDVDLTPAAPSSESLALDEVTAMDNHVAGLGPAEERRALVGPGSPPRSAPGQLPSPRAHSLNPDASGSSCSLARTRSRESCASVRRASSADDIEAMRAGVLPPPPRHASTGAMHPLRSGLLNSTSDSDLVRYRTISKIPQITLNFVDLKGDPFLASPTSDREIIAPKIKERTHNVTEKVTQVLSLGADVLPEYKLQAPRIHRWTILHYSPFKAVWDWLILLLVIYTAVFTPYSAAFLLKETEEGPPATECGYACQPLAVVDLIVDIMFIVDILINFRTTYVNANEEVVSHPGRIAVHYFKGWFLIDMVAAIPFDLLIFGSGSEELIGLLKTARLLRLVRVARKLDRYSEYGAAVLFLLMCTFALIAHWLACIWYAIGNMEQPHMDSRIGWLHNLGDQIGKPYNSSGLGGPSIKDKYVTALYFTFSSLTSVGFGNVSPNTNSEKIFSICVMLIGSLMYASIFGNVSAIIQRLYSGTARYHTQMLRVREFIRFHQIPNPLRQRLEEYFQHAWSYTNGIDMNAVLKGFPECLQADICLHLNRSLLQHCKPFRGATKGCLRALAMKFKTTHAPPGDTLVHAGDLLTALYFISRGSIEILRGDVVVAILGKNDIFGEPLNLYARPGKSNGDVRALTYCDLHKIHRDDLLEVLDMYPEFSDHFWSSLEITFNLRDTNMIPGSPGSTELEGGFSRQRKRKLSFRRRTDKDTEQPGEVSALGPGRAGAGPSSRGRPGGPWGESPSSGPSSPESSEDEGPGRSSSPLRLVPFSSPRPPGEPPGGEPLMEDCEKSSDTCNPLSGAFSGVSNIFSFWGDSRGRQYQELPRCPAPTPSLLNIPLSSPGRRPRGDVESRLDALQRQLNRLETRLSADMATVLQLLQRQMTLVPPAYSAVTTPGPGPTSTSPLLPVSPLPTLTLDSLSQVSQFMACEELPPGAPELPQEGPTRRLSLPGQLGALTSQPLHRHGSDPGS

[11] = Intrinsic clearance in CD1 mouse liver microsomes at 1 uM measured up to 30 mins by UPLC-MS/MS method; type: ADME, microsome; details: 0.5 h
[12] = Cmax in NMRI mouse at 50 mg/kg, po administered via gavage by UPLC/MS/MS analysis; type: ADME, organism-based; parameters: dose 50 mg/kg, route oral; details: in vivo
[13] = Toxicity in NMRI mouse administered orally for twice per day for 3 days; type: organism-based; details: in vivo, po
[14] = Half life in CD1 mouse plasma at 50 uM by UPLC-MS/MS analysis; type: ADME, cell-free
[15] = Drug metabolism in CD1 mouse plasma assessed as 4-(azepan-1-yl)-3-(4-methoxyphenylsulfonamido)benzoic acid formation at 50 uM incubated for 30 to 180 mins by UPLC-MS/MS analysis; type: ADME, cell-free
[16] = Ratio of drug level in NMRI mouse brain to plasma at 0.5 mg/kg, iv after 5 to 30 mins by UPLC/MS/MS analysis; details: brain and plasma

Row | Compound | EC50 [4] [nM] | fraction unbound at 5 h, 10 ug/ml [6] | CLH [11] [mL/min/g] | IC50 [2] [nM] | IC50 [10] [nM] | other results
1 | CC(C)Cc1ccc2nn(C)cc2c1NS(=O)(=O)c1ccc(CCCCC2CCN(C)CC2)cc1 | 5 | 0.062 | 2.9 | < 5 | 3700 | Activity [1]: inactive; Activity [3]: Active; Activity [5]: inactive; Tmax [7]: 1 h; Activity [8]: Active; AUC(0-t) at 8 h [9]: 48300 ng·h/mL; Cmax [12]: 11000 ng/mL; MTD at 72 h [13]: > 300 mg/kg
2 | CC(C)Cc1ccc2nn(C)cc2c1N(C(F)F)S(=O)(=O)c1ccc(CCCCC2CCN(C)CC2)cc1 | – | – | 2.3 | – | – | Kp [16]: 1.9
3 | CC(C)Cc1ccc2nn(C)cc2c1NS(=O)(=O)c1ccc(CCCOC[C@H]2COCCN2C)cc1 | 220 | – | 20 | 7 | 3100 | –

Second part, led by results:

Row | EC50 [4] [nM] | fraction unbound at 5 h, 10 ug/ml [6] | CLH [11] [mL/min/g] | Compound | IC50 [2] [nM] | IC50 [10] [nM] | other results
4 | 91 | 0.18 | 1.5 | CC(C)Cc1ccc2ncccc2c1NS(=O)(=O)c1ccc(CCCO[C@@H]2C[C@H]3CC[C@@H](C2)N3C)cc1 | 7 | 1600 | –
5 | 20 | – | – | COC(=O)c1ccc(N2CCCCCC2)c(NS(=O)(=O)c2ccc(CCCCC3CCN(C)CC3)cc2)c1 | 6 | – | half-life at 50 µM [14]: < 0.25 h; Drug metabolism [15]: Metabolite_Detected
6 | 59 | 0.093 | 1.8 | CC(C)Cc1ccc2ncccc2c1NS(=O)(=O)c1ccc(CCCCN2CCCN(C)CC2)cc1 | 6 | – | –
7 | 40 | 0.17 | 6.2 | CC(C)Cc1ccc2ncccc2c1NS(=O)(=O)c1ccc(CCCN2CCN3CCC[C@@H]3C2)cc1 | < 5 | 1300 | –
8 | 39 | – | 1.4 | CC(C)Cc1ccc2nn(C)cc2c1NS(=O)(=O)c1ccc(CCCO[C@@H]2C[C@H]3CC[C@@H](C2)N3C)cc1 | 5 | 3300 | –
